HDAC3 inhib – human HDAC3 inhibition. O15379. 0.15% of 320,000 active. inhibition, % at 8.3 µM. recombinant HDAC3, fluorogenic peptide/trypsin coupled, fluorescence; in the data active = inhibition above about 26%, passing the limit was not always enough
Target sequence (O15379 whole entry, looked up): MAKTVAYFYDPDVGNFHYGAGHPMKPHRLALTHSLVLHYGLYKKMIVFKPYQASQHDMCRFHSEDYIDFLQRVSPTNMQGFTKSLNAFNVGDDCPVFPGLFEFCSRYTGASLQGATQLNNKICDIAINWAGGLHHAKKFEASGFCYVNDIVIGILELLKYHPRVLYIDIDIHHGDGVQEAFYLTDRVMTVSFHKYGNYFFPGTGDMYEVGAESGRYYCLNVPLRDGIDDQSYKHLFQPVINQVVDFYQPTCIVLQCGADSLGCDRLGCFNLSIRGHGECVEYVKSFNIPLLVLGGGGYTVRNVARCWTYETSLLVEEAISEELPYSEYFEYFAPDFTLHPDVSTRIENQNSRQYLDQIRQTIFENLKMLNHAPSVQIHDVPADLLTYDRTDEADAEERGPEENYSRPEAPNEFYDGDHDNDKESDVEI
PolyA inh – blocks polyadenylation in yeast reporter cells; activity score, % at 12 µM; S. cerevisiae SKY197-pL101 polyadenylation reporter, beta-gal luminescence; efflux-impaired pdr1/pdr3 knockout yeast; score 100 = 6 SD above DMSO; 0.02% of 300,000 active; AID 1875;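 active = lowest replicate activity score at least 50, where 100 means six control SD above control mean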;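 note: yeast exposed to compound for 9 h at 30 °C; higher score means more reporter readthrough which indicates perturbed polyadenylation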
T cruzi inh – T. cruzi replication inhibition; T. cruzi beta-gal in NIH3T3, luminescence, 90 h; inhibition, % (no concentration beside the values); 1.4% of 300,000 active; AID 1885;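 active = mean inhibition across valid replicates above about 55%, limit read from the data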;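 note: signal also drops with host cell toxicity which is not excluded here; higher percent means less beta-gal luminescence so fewer parasites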
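System – NIH/3T3 host cells with β-galactosidase reporter T. cruzi · Doses – single 50 nL compound addition per well in DMSO · Reagent – 5000 T. cruzi trypomastigotes/well · Medium – Low-serum DMEM with 2% FBS · Timing – ≥90 h infection period, 3 h prior cell attachment · Evaluation – parasite load inhibition, % · Technique – GalScreen luminescence, 60 min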
AI-2 QS modul – modulators of Vibrio harveyi AI-2 quorum sensing system; 0.4% of 300,000 active; Vibrio harveyi JMH597 AI-2 luminescence/OD600 ratio, 9 h; hits give low values; strain lacks LuxN and CqsS sensors; 0 = neutral-control median; AID 2094; activity change, % at 7.5 µM; in the data active = activity change below about -75%, passing the limit was not always enough;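 note: luminescence divided by OD600 gain over 9 h not by final OD600 alone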
Efflux pump mplx – blocks antifungal efflux pumps in multiplex yeast assay; AID 485275; 0.44% of 330,000 active; S. cerevisiae Candida pump triplex, Nile Red efflux; inhibition, % at 10 µM;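 active = plate passing quality check with inhibition over a set limit, or well fluorescence over plate mean plus 4 SD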;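 note: Nile Red retained in pooled yeast measured as flow cytometry median fluorescence; higher means more Nile Red kept so more efflux inhibition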
Of the large screens only hits and unclear results are named; the others gave an inactive call. Sampled rows, rich in hits. Any-hit rate of the full collection: about 2.2%.

CC(C)(C)c1ccc2c(c1)OC(C(=O)N/N=C\c1ccncc1)CO2 (configuration not stated)	none
O=C(CCSc1ccc(Cl)cc1)N1CCN(c2ccc(O)cc2)CC1	T cruzi inh 63.2 (no result: HDAC3 inhib)
CC(=O)[C@]1(O)Cc2c(O)c3c(c(O)c2[C@@H](O[C@H]2C[C@H](N)[C@H](O)[C@H](C)O2)C1)C(=O)c1ccccc1C3=O	T cruzi inh 55
COC(=O)Cc1c[nH]c2cccc(OCC(O)CN(Cc3ccc([N+](=O)[O-])cc3)C(C)(C)C)c12 (configuration not stated)	T cruzi inh 65.1
CC(=O)NC(c1ccc(Cl)cc1Cl)c1ccc2cccnc2c1O (configuration not stated)	T cruzi inh 62.1, AI-2 QS modul -83.6
Cc1ccc(C(CNC(=O)c2ccc(Br)o2)N2CCN(C)CC2)cc1 (configuration not stated)	none
COc1ccccc1-c1nnc(Sc2nc([N+](=O)[O-])nn2C)o1	T cruzi inh 57.7
COc1ccccc1CNC(=S)Nc1ccc2nc(N3CCN(C)CC3)cc(C)c2c1	T cruzi inh 57.4
CCc1ccc(N=c2c([N+](=O)[O-])nn(-c3ccc4c(c3)OCCO4)n2O)cc1	T cruzi inh 62
CCC(=O)N/N=C/c1ccc(OS(=O)(=O)c2ccccc2)cc1	none
COc1ccc(C(=O)O/N=C(/c2ccccc2)c2ccncc2)cc1	HDAC3 inhib 44.4
CCN(CC)CCOC(=O)c1cccc(OC)c1	none
COC(=O)C1=C(N)N(c2ccccc2C(F)(F)F)C2=C(C(=O)CCC2)C1c1ccc2c(c1)OCO2 (configuration not stated)	T cruzi inh 55.9
CC(C)CC1Nc2ncnc(N3CCN(c4ccccc4)CC3)c2N(Cc2ccccc2)C1=O (configuration not stated)	PolyA inh 83.6
COc1ccc(OC)c(/C=C/c2ccc3cccc(O)c3n2)c1	T cruzi inh 61
NC(N)=N/N=C/c1ccc(OS(=O)(=O)c2ccccc2)cc1	T cruzi inh 57
CCN(CC)c1ccc(/C=N/NC(=O)c2cccc(S(=O)(=O)N3CCOCC3)c2)c(O)c1	T cruzi inh 65
CC(C)(C)c1ccc(-n2nc(C#N)c(Cl)cc2=O)cc1	T cruzi inh 66 (no result: HDAC3 inhib, Efflux pump mplx)
COc1cc(C(=O)NNC(=S)NC(=O)c2ccccc2C)cc(OC)c1OC	none
COCC(=O)NCc1ccc2c(c1)cc(C)n2C	none
COc1ccc(Cc2noc(CN3CCCC(OCc4ccccn4)C3)n2)cc1OC (configuration not stated)	none
Clc1cccc(Cl)c1CNCCCSc1ncccn1	none
COc1ccc(NC(=O)c2sccc2SCc2cccc(C(F)(F)F)c2)cc1	T cruzi inh 69.2
Cc1cccc(NC(=O)C2C3CCC4C(CCC32)C4(Cl)Cl)c1 (configuration not stated)	none
O=S(=O)(Nc1ccc(-c2csc(-c3ccccc3)n2)cc1)c1ccc(F)cc1	T cruzi inh 67.6
COc1ccc(C(=O)n2nc(-c3ccccc3)nc2N)cc1OC	HDAC3 inhib 62 (no result: T cruzi inh)
Cc1nnsc1C(=O)NC1CCCc2c1cnn2-c1ccc(C(C)(C)C)cc1 (configuration not stated)	T cruzi inh 56
COc1ccccc1N(Cc1ccccc1)S(=O)(=O)c1cccc(C(=O)Nc2ccc(C)cn2)c1	T cruzi inh 62
Cc1nn(CC(=O)Nc2ccc3c(c2)nc(CN2CCCC2)n3C)c(=O)c2ccccc12	HDAC3 inhib inconclusive
O=C(Nc1ccc(C2=CN(Cc3ccccc3)CCC2=O)cc1)OCc1ccccc1	none (no result: PolyA inh, T cruzi inh, AI-2 QS modul)
COc1cc(Br)cc(/C=C/c2ccc3cccc(O)c3n2)c1O	none
CC(NS(=O)(=O)c1ccc(OCC(=O)NCc2ccccn2)cc1)c1ccccc1 (configuration not stated)	none
CCN(CC)CCNc1ncnc2c1[nH]c1ccc(OC)cc12	none
COc1cccc(OCC(O)CN2CCC(CN3C(=O)c4cccc5cccc(c45)C3=O)CC2)c1 (configuration not stated)	T cruzi inh 63
CN1CCc2c(sc(NC(=O)c3ccc([N+](=O)[O-])o3)c2C(N)=O)C1	HDAC3 inhib inconclusive, T cruzi inh 63.8, AI-2 QS modul -102.5
Cn1ccc(C(=O)NC(=S)N2CCSCC2)n1	none
Cc1ccc(S(=O)(=O)N2CCC(=O)N(C(COCc3ccc(Cl)cc3Cl)Cc3ccccc3)CC2)cc1 (configuration not stated)	T cruzi inh 74.8
O=C(C1=C[C@@H](c2ccc3c(c2)OCO3)C[C@@H](OCCCCO)O1)N1CCN(Cc2ccc3c(c2)OCO3)CC1	none
COC(=O)C1=C(C)NC(=O)NC1c1ccc(-c2ccc(Cl)cc2)o1 (configuration not stated)	HDAC3 inhib 44.7 (no result: PolyA inh)
COc1cccc(OC)c1C(=O)Nc1sc2c(c1C(N)=O)CCN(Cc1ccccc1)C2	none
Cc1ccc(/C=N/Nc2nncc(-c3ccccc3)n2)o1	none
Cc1ccc(-c2c[n+](CC(=O)Nc3ccc(C)cc3C)c3n2CCC3)cc1	none
Cc1cccc(NC(=O)CSCC(=O)Nc2cc(Cl)ccc2N2CCN(C)CC2)c1	T cruzi inh 59
O=C(Nc1nc2ccccc2n1CCOc1ccccc1)c1ccco1	none
COc1cc(CN2CCCC(C(=O)Nc3cccc(-n4cccn4)c3)C2)ccc1F (configuration not stated)	T cruzi inh 61
CSc1ccc(CN2CCN(Cc3ccc([N+](=O)[O-])cc3)CC2)cc1	T cruzi inh 66
O=C(NC1CCCN(CCc2ccccc2)C1)c1c[nH]c2ccccc12 (configuration not stated)	none
O=[N+]([O-])c1c(Nc2cccc(O)c2)cc(Cl)c2nonc12	T cruzi inh 60.3, AI-2 QS modul -219.3
CC1(C)CC(=O)C(C=Nc2ccc(NC3=C(C#N)C(=O)CC(C)(C)C3)cc2)=C(O)C1	none
CC1CC2=C(NC(=S)NC2c2cccc(F)c2)/C(=C/c2cccc(F)c2)C1 (configuration not stated)	T cruzi inh 58.6 (no result: HDAC3 inhib, Efflux pump mplx)
COc1cccc(NC(=O)COc2ncnc3sc(C)c(C)c23)c1	AI-2 QS modul -76.4
Cc1cc(=O)oc2c1ccc1oc(/C(=N/O)c3ccccc3)c(C)c12	none
CC1=C(C#N)C(c2cccnc2)C2=C(CC(c3ccc(Cl)cc3)CC2=O)N1 (configuration not stated)	T cruzi inh 60.1
COc1ccc(N=Nc2n(C)c3ccccc3[n+]2C)cc1	T cruzi inh 64 (no result: HDAC3 inhib, Efflux pump mplx)
O=C(c1ccco1)N1CCN(C(=O)C2CC(=O)N(c3ccccc3)C2)CC1 (configuration not stated)	none
CCCCC(=O)NC(c1ccc(N(C)C)cc1)c1ccc2cccnc2c1O (configuration not stated)	T cruzi inh 57 (no result: AI-2 QS modul)
O=C(Nc1ccc(Cl)c(Cl)c1)OCc1cccnc1	T cruzi inh 65
COC(=O)C1=C(Nc2ccc(C)cc2)C=C(C)C(C(=O)OC)C1c1ccc(OC)cc1 (configuration not stated)	none
O=CN1CCCN(Cc2nc(Cc3ccccc3F)no2)CC1	none
CCC(=O)NC(=S)Nc1ccc(S(=O)(=O)NC2CCCCC2)cc1	none
COC(=O)c1ccc(N2CCOCC2)c(NC(=O)Nc2cccc(OC)c2)c1	none
CCCCN(C(=O)c1cc(S(=O)(=O)N2CCOCC2)ccc1Cl)c1c(N)n(CC(C)C)c(=O)[nH]c1=O	none
O=C(CC1Sc2ncnn2C1=O)Nc1ccc(Cl)cc1 (configuration not stated)	none

Assay outcomes as filed in PubChem.
